# Assay outcomes: PubChem, several laboratories
# XiGFP reactiv – activators of inactive X chromosome reactivation, primary screen, imaging, XiGFP fibroblasts, GFP high-content imaging, set 2. 360,000 tested, 0.055% active. activation, % at 7.58 µM. XiGFP mouse fibroblasts, % GFP-positive cells imaging, 3 d; cells co-treated with 5-aza-dC sensitizer; scaled so ellipticine positive control = 100%. AID 743238, 2013;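 active means mean normalized replicate activation at least 10% and every replicate at or above 10%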;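 further: 0% = median of on-plate neutral control wells and 100% = ellipticine 6 µM median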
#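 System: 68-5-11 XiGFP fibroblast line | Buffer or medium: DMEM containing 5-aza-dC | Compound: Single point | Times: Compounds 3 days, fix/stain 15 min at room temperature | Benchmarks: Positive control ellipticine, 6 µM final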
# CaV13 ICDI inh – Primary screen for inhibitors of IQ motif and Ca2+-dependent inactivation inhibitor domain binding in CACNA1D, Förster resonance energy transfer in living cells, …. HEK cells, CFP/YFP FRET ICDI-IQ, plate reader, 10 min; percent FRET-ratio fall versus neutral wells. inhibition, % at 12.3 µM. 340,000 tested, 0.098% active. AID 743397;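 active means mean replicate inhibition of at least 30% and at least 1% of replicates passing that level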;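 further: 0% = median of the neutral control wells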
# GAA850 FXN act – FXN promoter activators, primary screen, cell-based, luciferase luminescence, HEK293 lucGAA850; HEK293 lucGAA850 FXN promoter luciferase reporter, 24 h; percent of 10 µM SAHA response; activation, % at 6 µM; 360,000 tested, 0.56% active; AID 540364, 2011;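 active means activation above the average of all compounds screened plus 3 SD, cutoff fixed separately per campaign, cut at about 7.5% in these data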;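 further: 0% = DMSO wells and 100% = 10 µM SAHA wells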
# GSIS activator – GLuc luminescence reporter in INS-1E cells, primary screen for activators of glucose-dependent secretion of insulin | INS-1E GLuc reporter insulin secretion, 2-3 h | activation, % at 16.6 µM | AID 743287, 2014 | 370,000 tested, 0.61% active;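 active means lowest replicate activation of at least 40%, so every replicate reaches that level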;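 further: 0% = median of neutral control wells and 100% = median of IBMX positive control wells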
# An asterisk follows results filed as active; ? = inconclusive; · = not tested or not shown; + = active, no number. This is a sample that favours compounds with a hit; in the whole collection about 1% have one here.
SMILES,XiGFP reactiv,CaV13 ICDI inh,GAA850 FXN act,GSIS activator
CNc1nc(NCc2ccc(C)cc2C)c2sccc2n1,0,-5,-1,-20
C/C=C/Cn1c(Br)nc2c1c(=O)[nH]c(=O)n2C,·,-4,3,65*
CCN1CCN(CCCNC(=O)c2ccc3c(c2)N(Cc2ccccc2)CCS3)CC1,0,-4,-1,43*
CC(C)NC(=O)N(C)C[C@@H]1Oc2cc(C#CC3CC3)ccc2S(=O)(=O)N([C@@H](C)CO)C[C@H]1C,0,·,·,-11
CCNC(=O)C[C@@H]1CC[C@@H]2[C@H](COC[C@H](O)CN2C(=O)Nc2c(C)noc2C)O1,0,·,·,4
O=C1CN(Cc2ccccc2)C[C@@H]2[C@H](c3ccc(-c4ccccc4)cc3)[C@H](CO)N12,0,·,·,9
COC(=O)C1=C(C)N(Cc2cccc(C(F)(F)F)c2)C(=NCc2ccc(OC)cc2)NC1c1ccccc1C(F)(F)F (configuration not stated),0,-2,·,40*
CCCC#Cc1cnc2c(c1)C(=O)N([C@@H](C)CO)C[C@@H](C)[C@H](CN(C)C(=O)Nc1ccccc1F)O2,-1,·,·,13
CCCNC(=O)N1CCC2(CC1)CN(C(=O)NC(C)C)[C@@H](CO)c1c2c2ccc(OC)cc2n1C,0,·,·,16
COc1cccc(-c2cc(C(=O)Nc3cccnc3)no2)c1,·,-3,0,·
N#CC1=C(N)Oc2n[nH]c(-c3ccc(F)cc3)c2C1c1cccnc1 (configuration not stated),·,·,-1,56*
COc1ccc(C(=O)CCS(=O)(=O)c2ccc(F)cc2)cc1OC,0,-10,1,60*
CCOC(=O)c1cnc2c([N+](=O)[O-])cnn2c1C,0,-2,1,9
CN1CCN(NC(=O)c2cccc(S(=O)(=O)N3CCCCCC3)c2)CC1,0,-5,1,58*
O=C1CC(NS(=O)(=O)c2cccs2)CN1c1cccc(F)c1 (configuration not stated),2,-6,1,46*
C[C@@H]1CCCCO[C@@H](CN(C)S(=O)(=O)c2ccccc2)[C@H](C)CN([C@@H](C)CO)C(=O)c2cc(NC(=O)CCCN(C)C)ccc2O1,0,·,·,1
Cc1cc(C(=O)Nc2cccc3c2O[C@@H](CN(C)C(=O)Nc2c(C)noc2C)[C@H](C)CN([C@@H](C)CO)C3=O)n(C)n1,0,·,·,8
COc1cccc(-c2ccc3c(c2)[C@@H]2[C@@H](CCN2S(=O)(=O)c2ccccc2F)[C@H](CO)N3C)c1,0,·,·,-4
COc1ccc(-c2ccc(C#N)c(SCC(=O)NCc3ccco3)n2)cc1OC,?,-5,2,51*
Cc1ccc(C)c(S(=O)(=O)Nc2ccc(C(=O)N3CCC3)cc2)c1,0,-5,1,43*
O=C(CCC1CCCCC1)Nc1ccccc1O,·,-6,4,·
Cc1ccc(-c2nn3c(C)nnc3s2)cc1NC(=O)C(C)C,0,-11,1,8
CCOC(=O)c1cc2c(=O)n3ccccc3nc2n(Cc2ccc(Cl)cc2)c1=N,0,+,0,13
COC(=O)CN1C(=O)S/C(=C/c2cc(C)n(C)c2C)C1=O,·,-5,8.8*,·
CCCCC#Cc1ccccc1COC[B-](F)(F)F,0,-7,·,73*
SMILES,XiGFP reactiv,CaV13 ICDI inh,GAA850 FXN act,GSIS activator
O=C(Nc1cc(F)ccc1F)N[C@@H]1CC[C@@H](CCNC(=O)c2cnccn2)O[C@@H]1CO,0,·,·,8
C[C@@H]1CN([C@H](C)CO)C(=O)c2c(c3ccccc3n2C)-c2ccccc2CO[C@@H]1CN(C)C(=O)N[C@H](C)c1ccccc1,1,·,·,-26
CC(C)(C)c1ccc(C2CC2C(=O)N/N=C\c2ccc[nH]2)cc1 (configuration not stated),0,-5,-8,59*
Cc1ccc(O)c(CP(=O)(c2ccccc2)c2ccccc2)c1,0,-3,-1,44*
COc1cc2c(cc1OC)C(c1cccc([N+](=O)[O-])c1)NC(=O)C2 (configuration not stated),0,11,2,70*
O=c1[nH]c2ccccc2nc1/C=C/c1ccccc1,1,+,3,8
